# Mdm2 ligase inh: inhibitors of human Mdm2 E3 ubiquitin ligase; Q00987; cell-based MDM2 ubiquitination luciferase reporter, 2 h; 0 = plate control, 100 = twice control, blank-subtracted; signal enhancement, % at 5 µM; 210,000 tested, 0.11% active; AID 1230;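 active means signal enhancement of 30% or more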;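 further: luminescence tracks abundance of the self-degrading MDM2-luciferase fusion protein; higher signal means inhibition of MDM2 E3 ligase activity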
# Target sequence (Q00987 whole entry, looked up, the tested form may be a part): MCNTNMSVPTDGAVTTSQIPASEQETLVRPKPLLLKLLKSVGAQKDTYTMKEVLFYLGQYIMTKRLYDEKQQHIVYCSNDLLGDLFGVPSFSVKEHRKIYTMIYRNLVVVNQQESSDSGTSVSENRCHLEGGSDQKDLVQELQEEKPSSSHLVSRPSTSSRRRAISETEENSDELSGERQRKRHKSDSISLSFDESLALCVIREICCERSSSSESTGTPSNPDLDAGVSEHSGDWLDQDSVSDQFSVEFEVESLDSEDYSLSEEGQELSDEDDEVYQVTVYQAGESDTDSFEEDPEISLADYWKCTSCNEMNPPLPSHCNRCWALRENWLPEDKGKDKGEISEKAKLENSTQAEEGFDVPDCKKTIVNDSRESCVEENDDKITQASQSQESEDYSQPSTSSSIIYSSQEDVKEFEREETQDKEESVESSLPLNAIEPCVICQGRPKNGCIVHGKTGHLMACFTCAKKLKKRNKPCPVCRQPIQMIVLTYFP
#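 Test system: mammalian cells stably expressing self-ubiquitinating, self-degrading MDM2 E3–luciferase fusion; Amount: 2000 cells in each well; Medium: DMEM; Schedule: 4 h settle plus 2 h compound, 37 °C; Technique: SteadyLite luciferase luminescence after 15 min room-temperature reagent incubation; Benchmarks: plate control and blank wells.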
# HSV augment: HSV replication enhancement; maximum fold increase; HSV replication augmentation in cells, fold increase; 220,000 tested, 0.005% active; in the data active means maximum fold increase above about 1.5; tested in PC3 cells
# zVAD death inh: L929 zVAD cell death inhibition | L929 zVAD necroptosis rescue, ATP luminescence, 24 h; with zVAD 60 µM | viability rescue, % at 10 µM | 220,000 tested, 0.38% active | AID 1377;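 active means activation, scaled between plate controls, above about 75%, limit read from the data; inactive means activation under that limit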;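 further: 0% = zVAD with DMSO and 100% = DMSO alone without zVAD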
# E-sel TNF inh: blocks E-selectin expression induced by TNF alpha. HUVEC TNFa-induced E-selectin immunofluorescence, high content. 120,000 tested, 0.71% active. inhibition, % at 2 µM;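 active means inhibition above the batch mean plus 3 SD, and confirmed as a hit on visual image review, cut at about 43% in these data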;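 further: 0% = TNF-stimulated DMSO wells and 100% = unstimulated control wells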
# TNF necrop inh: inhibitors of TNF-alpha induced necroptosis in Jurkat FADD-/- cells | Jurkat FADD-/- TNF necroptosis rescue, ATP luminescence, 24 h; 0 = TNF only, 100 = no-TNF cells | activation (protection from cell death), % at 10 µM | 220,000 tested, 0.068% active | AID 463075;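 active means activation, meaning protection from cell death, of at least 50% relative to plate controls; inactive means activation below 50%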;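 further: necroptosis triggered by 40 ng/mL TNF-alpha added together with compound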
# zVAD death conf: confirmed blocker of zVAD induced death in L929 cells; shares compounds with zVAD death inh; L929 zVAD-induced necroptosis rescue, ATP luminescence, 24 h; activation (protection from necroptosis), % at 10 µM; 760 tested, 16% active;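 active means mean protection from necroptosis of at least 50% over duplicate tests; inactive means mean protection below 50%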;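 further: 0% = cells with zVAD alone and 100% = vehicle cells without zVAD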
# Numbers without * were called inactive; i = inactive; . = not tested or not shown. In the library only some 0.89% were active in any assay of this set; here they are far more common.
SMILES,Mdm2 ligase inh,HSV augment,zVAD death inh,E-sel TNF inh,TNF necrop inh,zVAD death conf
Cc1ccc(-c2cc(C(=O)N/N=C/c3cccnc3)n[nH]2)o1,-3.3,i,1.7,9.5,-0.3,.
O=C(Nc1ccc2c(c1)ncn2C1CCCCC1)c1ccco1,-19.5,i,82.1*,.,0.8,3.2
c1ccc2c(c1)nc(N1CCOCC1)c1c3ccccc3[nH]c21,-2.2,i,81.9*,-8.1,1.4,3.9
COc1ccc(N/N=C(/C(N)=O)C2=NC(C)(C)Cc3ccccc32)cc1,-5.3,i,75.6*,.,1.8,39.4
CCOC(=O)/C=C/C(=O)Nc1ccc(S(=O)(=O)Nc2c(C)cc(C)cc2C)cc1,-1.7,i,0.7,.,-3.4,.
COc1ccc(/C=C(\C#N)C(=O)OCC(=O)Nc2c(C)cccc2C(C)C)cc1,.,i,0.9,.,1.1,.
N#Cc1cccc(NCC(=O)Nc2ccc3c(c2)OCCO3)c1,-24.4,i,77.2*,.,1.7,1.5
Cn1nc(C(C)(C)C)cc1NC(=O)Nc1cc(Cl)cc(Cl)c1,-4.6,i,94.0*,.,22.1,92.6*
Cc1ccc2[nH]c3c(c2c1)CCc1cn[nH]c1-3,10.3,.,88.8*,27.7,92.0*,80.0*
COc1ccc(CCNC(=O)COc2ccc(C)nc2[N+](=O)[O-])cc1,-2.8,i,0.6,.,-1.0,.
COc1cc(OC)c(OC)cc1/C=N/Nc1nc2ccccc2[nH]1,-14.3,i,0.6,.,0.8,.
O=C(COc1ccc(Cl)cc1)NCc1nnc(SCC(=O)Nc2ccc(F)cc2F)o1,-6.5,i,1.7,.,1.5,.
CC1(C)CC(=O)C2=C(C1)Oc1nc3ccccc3cc1C2C(C#N)C#N (configuration not stated),5.9,i,90.0*,.,-12.0,2.5
NC(CS(=O)O)C(=O)O (configuration not stated),.,i,.,.,.,.
CCOc1ccc(NC(=O)CSC2=NCCN2)cc1,-9.4,i,5.1,.,-0.6,.
CCOC(=O)Nc1nnc(-c2ccccc2OC)s1,-14.2,i,0.5,-30.0,-0.3,.
CN(C)S(=O)(=O)c1ccc(NC(=O)c2cc3ccccc3o2)cc1,-12.5,i,92.2*,.,-1.4,3.8
COc1ccc(/C=N/Nc2nc3ccccc3[nH]2)cc1OC,-9.0,i,78.9*,-0.5,39.6,48.7
O=C(CCCN1C(=O)c2cccc3cccc(c23)C1=O)Nc1ccon1,-4.8,i,1.0,.,-0.9,.
COc1cc(/C=C/C(=O)O)cc(S(=O)(=O)Nc2ccccc2Oc2ccccc2)c1OC,.,i,-0.4,.,-1.3,.
CCOC(=O)c1cccc(NC(=O)Nc2ccc3c(c2)C(=O)OC3)c1,-1.2,i,1.4,.,3.1,.
Cc1cc(C(F)(F)F)nn2cnnc12,-14.6,i,1.0,1.4,0.1,.
Cc1ccc(CN(c2ccc(C(=O)NCC3CCCO3)cc2)S(C)(=O)=O)cc1 (configuration not stated),-9.4,i,-0.1,.,1.2,.
CCC(=O)Nc1nc2ccc3sc(C)nc3c2s1,-33.5,i,79.1*,.,-4.0,8.2
Cc1ccc(S(=O)(=O)NN2C(=O)c3ccccc3NC2c2ccccn2)cc1 (configuration not stated),11.1,i,0.1,.,-0.5,.
SMILES,Mdm2 ligase inh,HSV augment,zVAD death inh,E-sel TNF inh,TNF necrop inh,zVAD death conf
Cc1ccc(NC(=O)CSc2nnnn2-c2ccc3c(c2)OCO3)cc1C,-10.9,i,79.0*,-8.7,5.3,74.2*
CCn1cc(C(=O)O)c(=O)c2cc(F)c(N3CCN(C(=S)NC(=O)c4cccc(C)c4)CC3)cc21,-11.2,i,-0.9,.,0.0,.
Cc1ccc(OCc2nnc(N)s2)cc1C,-5.5,i,-0.4,.,2.3,.
O=C(CSc1nnnn1-c1ccc(O)cc1)Nc1ccc(N2CCOCC2)c(Cl)c1,-4.0,i,75.5*,11.9,4.7,75.1*
O=C(CSc1nc2ccc(Cl)cc2[nH]1)N1CCN(C(=O)c2ccco2)CC1,-6.6,i,85.3*,-18.6,2.4,48.5
CNS(=O)(=O)c1cc(OC)c(OC)cc1CC(=O)OC,-26.3,i,0.2,11.8,-0.2,.
NCCCNC(=O)c1ccc(/C=N/O)nc1,-7.4,i,0.2,.,0.0,.
COc1cc(NC(=O)c2cccs2)ccc1NC(=O)c1cc2ccccc2o1,2.5,i,78.2*,.,1.0,0.7
COC(=O)c1ccc(NC(=O)c2cccc(C)c2[N+](=O)[O-])cc1,7.8,i,84.6*,-18.8,3.7,2.8
COc1ccc(CC(=O)N2CCN(C(=O)Cc3ccc(OC)cc3)CC2)cc1,-4.0,.,-0.1,-32.1,-1.7,.
COc1ccc(-c2cc(C(F)(F)F)nc(-n3ccnc3)n2)cc1,0.2,i,-2.0,.,-0.3,.
CN1CCN(CCNC(=O)c2cc3c(=O)n(C)c4ccccc4c3n2C)CC1,-9.8,i,78.0*,.,3.9,28.1
Cc1noc(C)c1S(=O)(=O)Nc1ccc(C(=O)NC2CCCCCC2)cc1,-11.2,.,0.9,-8.7,1.6,.
Cc1nc2c(ccc3nc(NC(=O)C4CC4)sc32)s1,-29.0,i,80.3*,-2.6,1.3,18.0
CCCCC(=O)Nc1nc2ccc3nc(C)sc3c2s1,-11.1,i,46.2,.,6.5,.
O=C(CSc1nncn1-c1ccccc1)Nc1cccc(S(=O)(=O)N2CCCCC2)c1,1.6,i,0.3,49.3,1.6,.
COc1ccccc1C(=O)OCC(=O)Nc1cc(S(=O)(=O)N2CCOCC2)ccc1N1CCCC1,3.2,i,0.1,.,2.6,.
CCOc1ccc2nc(NC(=O)C3CCCN(S(=O)(=O)c4cccs4)C3)sc2c1 (configuration not stated),-8.1,i,88.3*,-17.3,1.1,5.1
Cc1ccc(CN2CCS(=O)(=O)CC2)o1,-6.2,i,82.7*,-13.2,13.6,5.4
Cc1ccc(NC(=O)NC(=O)N(C(C)C)S(=O)(=O)c2ccc(C)cc2)cc1,-10.5,i,1.8,.,2.1,.
Cc1ccc(O)c(C2=Nc3ccccc3C2(C)C)c1,-41.4,i,23.1,.,-0.3,.
C(=N\Nc1nc2ccccc2[nH]1)/c1ccc2c(c1)OCCO2,-31.6,i,81.7*,.,3.2,7.3
c1ccc(-n2c(-c3ccncc3)nnc2-c2ccco2)cc1,-8.2,i,-0.1,-9.8,-3.1,.
CC(=O)c1c(C)[nH]c(C(=O)OCC(=O)Nc2ccc(Cl)c(S(=O)(=O)N(C)C)c2)c1C,-5.6,i,79.7*,.,-7.0,2.8
CCOCCCn1c(C)nc2c[n+](CC(=O)c3ccc4ccccc4c3)cc(Br)c21,-18.9,i,0.7,.,-0.2,.
SMILES,Mdm2 ligase inh,HSV augment,zVAD death inh,E-sel TNF inh,TNF necrop inh,zVAD death conf
O=C(O)c1ccccc1-n1c2ccccc2c2ccccc21,-10.4,i,0.8,.,0.6,.
O=C(c1[nH]ncc1-c1ccccc1)C1CO1 (configuration not stated),9.9,i,1.3,.,-1.5,.
CCOC(=O)/C=C1\Nc2ccccc2OC1=O,-9.4,i,94.0*,17.4,9.5,2.7
N#Cc1ccc(NCC(=O)Nc2ccc3c(c2)OCCO3)cc1,0.5,i,65.9,.,2.1,.
CCC(SC1=NCCS1)C(=O)Nc1nnc(-c2ccccc2OC)s1 (configuration not stated),-12.6,i,83.2*,-16.8,2.8,1.3
Oc1c(Br)cc(C2N=C(c3ccccc3)NO2)cc1Br (configuration not stated),-4.4,i,80.0*,-30.1,-0.1,4.1

# Source: PubChem BioAssay
